A short description of assay [1]: Her2 expression decrease, cell viability multiplex – SKBR3 breast tumor cells, AlphaScreen, ATP viability, primary screen (AID 461;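 active = Her2 level under about 52% in both replicate screens, with viability over 70% of control, limit read from the data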;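 for Her2 level: lower value means less Her2 protein in the cells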;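 for viability: percent of carrier control wells set as 100% viability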). As to conditions: SKBR3 Her2 protein level, 18-24 h, measured here: SKBR3 viability, ATP luminescence, at 10 µM. On the technique in general: In Alpha technology, singlet oxygen from a donor bead excites a nearby acceptor bead.
Assay [2] addresses Receptor tyrosine-protein kinase erbB-2 (Homo sapiens) (UniProt P04626). The assay is described as above. The settings on record: 18-24 h, at 10 µM, stronger effect = lower value.
The nature of assay [3]: reduced viability of SK-BR-3 breast cancer cells – cell-based, 24 h, human, pilot screen (AID 572;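 active = viability at or below 10% of carrier control in both of two separate runs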;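 note: compound exposure lasted between 18 and 24 h rather than exactly 24 h; 100% = carrier-treated control wells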). The settings on record: SK-BR-3 viability, CellTiter-Glo luminescence, at 10 µM, stronger effect = lower value. Background: In ATP-based viability assays light output follows the ATP content of the culture.
A short description of assay [4]: HUVEC growth inhibition – cell-based, human, primary screen (AID 575;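 active = viability at or below 30% in both replicate assays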;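 note: 100% = median of untreated cell wells with 0.1% DMSO on each plate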). The settings on record: HUVEC proliferation, CellTiter-Glo luminescence, 72 h; at 10 µM; stronger effect = lower value. In outline: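 system = HUVEC primary cells | amount = 1250 cells/well | buffer or medium = supplemented EBM, 2% fetal bovine serum | dosing = single-point 10 µM, DMSO 0.1% final | times = 72 h compound incubation | detection = CTG luminescence | read-out = % viability relative to median vehicle-well signal on each plate | control set = vehicle and MePR control wells | format = collagen-coated 384-well format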

Assay [5] in a line: H69AR cell proliferation blockers – human, duplicate replicates, primary screen (AID 580;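 active = viability at or under a set limit in both replicates, limit being median viability minus 3 SD, cut at about 48% in these data, passing the limit was not always enough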;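 note: 100% = mean luminescence of untreated wells and 0% = no signal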). As to conditions: H69AR lung tumor cells viability, ATP luminescence, 72 h; at 10 µM; stronger effect = lower value.
Assay [6] can be described thus: MRP1 drug-resistance reversers in H69AR cells – cell-based, doxorubicin co-treatment, pilot screen (AID 601;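 active = viability loss from added drug above about 55%, and viability with drug at most 40%, in both replicates, limit read from the data, passing the limit was not always enough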). The settings on record: CellTiter-Glo, 72 h, at 10 µM; for differential viability (reversal): stronger effect = higher value.
Assay [7] in a line: yeast transport mutant growth inhibition pilot in 384-well plates, post-Golgi transport modulator project (AID 636; in the data active = inhibition above about 31%). The settings on record: absorbance 615 nm, about 18 h, stronger effect = higher value.
Assay [8] in a line: growth suppression of yeast trafficking mutant, preliminary HTS, modulators of trafficking downstream of Golgi apparatus project, 1536-format plate, OD 615 nm (AID 637). As to conditions: yeast transport mutant growth, absorbance 615 nm, 18 h; stronger effect = higher value.
The mark [9] stands for this setting: H69AR cells + 2 uM doxorubicin, measured here: viability with 2 uM doxorubicin, stronger effect = lower value.
[10] abbreviates: H69AR cells, compound alone cytotoxicity.

Calls of active or inactive are those of the source. Cut-off read from the data, not from the text of the source, unless noted: active = inhibition above about 30%; inactive = the rest.

Sequence of Receptor tyrosine-protein kinase erbB-2 (Homo sapiens) (P04626 whole entry, looked up): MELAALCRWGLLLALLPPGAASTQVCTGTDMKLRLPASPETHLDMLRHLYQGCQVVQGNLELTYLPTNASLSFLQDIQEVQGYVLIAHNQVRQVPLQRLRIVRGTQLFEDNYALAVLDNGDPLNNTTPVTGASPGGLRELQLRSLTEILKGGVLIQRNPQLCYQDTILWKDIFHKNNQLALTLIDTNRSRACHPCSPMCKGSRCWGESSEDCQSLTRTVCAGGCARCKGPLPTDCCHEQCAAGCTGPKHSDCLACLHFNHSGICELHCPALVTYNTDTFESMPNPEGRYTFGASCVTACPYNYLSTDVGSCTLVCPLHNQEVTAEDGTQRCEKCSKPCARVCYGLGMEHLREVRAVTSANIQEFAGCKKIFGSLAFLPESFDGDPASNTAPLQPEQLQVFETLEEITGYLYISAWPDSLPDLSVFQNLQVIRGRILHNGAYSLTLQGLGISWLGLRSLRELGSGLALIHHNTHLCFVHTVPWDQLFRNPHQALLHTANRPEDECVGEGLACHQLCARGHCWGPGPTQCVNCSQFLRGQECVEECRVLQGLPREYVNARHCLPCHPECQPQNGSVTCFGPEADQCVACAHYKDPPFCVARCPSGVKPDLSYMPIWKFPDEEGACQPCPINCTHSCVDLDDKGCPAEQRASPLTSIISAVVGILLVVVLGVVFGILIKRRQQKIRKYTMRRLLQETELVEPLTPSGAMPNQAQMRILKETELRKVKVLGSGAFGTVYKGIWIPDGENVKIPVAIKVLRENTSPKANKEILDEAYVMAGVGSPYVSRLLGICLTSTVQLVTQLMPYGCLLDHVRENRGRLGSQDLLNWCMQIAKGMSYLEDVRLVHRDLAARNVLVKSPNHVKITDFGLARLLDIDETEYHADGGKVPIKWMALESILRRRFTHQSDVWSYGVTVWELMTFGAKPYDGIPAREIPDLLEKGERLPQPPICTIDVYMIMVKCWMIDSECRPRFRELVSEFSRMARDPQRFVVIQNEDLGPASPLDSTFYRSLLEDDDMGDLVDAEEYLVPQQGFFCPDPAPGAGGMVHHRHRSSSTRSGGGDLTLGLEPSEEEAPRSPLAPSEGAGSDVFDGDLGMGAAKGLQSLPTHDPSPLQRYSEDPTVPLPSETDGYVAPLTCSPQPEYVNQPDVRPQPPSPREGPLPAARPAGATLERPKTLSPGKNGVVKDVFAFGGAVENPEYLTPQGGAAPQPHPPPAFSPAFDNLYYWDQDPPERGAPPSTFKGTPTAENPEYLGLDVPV

Turning to `CCOc1nc(SCCOc2ccccc2)nc(N(C)C)n1`, the viability (commonly a read-out of living cells in per cent, often relative to untreated cells) in assay [1] was 96%; in assay [3], 96% (inactive); in assay [4] it was 72.4% (inactive); in assay [5], 107% (inactive); in assay [6] (setting [9]) it was 102%; in assay [6] (setting [10]), 107%. The Her2 level in assay [2] was 115% (inactive). Further, the differential viability (reversal) in assay [6] (H69AR cells + 2 uM doxorubicin) is 4.17% (inactive). The inhibition (in general, the change of the read-out against control, counted positive when it falls) is -1.84% (inactive) in assay [7] and -3.5% (inactive) in assay [8].
For the compound `CC(NS(=O)(=O)c1ccccc1)C(c1cccs1)N1CCN(C)CC1` (stereo not given), the viability in assay [1] was 93.5%; in assay [3], 93.5% (inactive); in assay [4] it was 81.1% (inactive); in assay [5], 94.5% (inactive); in assay [6] (setting [9]) it was 79.4%; in assay [6] (setting [10]), 94.5%. In assay [2], the Her2 level was 79.5% (inactive). The differential viability (reversal) in assay [6] (H69AR cells + 2 uM doxorubicin) was 15% (inactive). Moreover, the inhibition in assay [7] is -5% (inactive); in assay [8], -6.83% (inactive).
For `Cc1cccc2c1N(CC(=O)OC(C)C)C(=O)C2=O`, the viability in assay [1] is 76.5%; in assay [3], 76.5% (inactive); in assay [4], 95% (inactive); in assay [5] it was 75.2% (inactive); in assay [6] (setting [9]), 78.5%; in assay [6] (setting [10]), 75.2%. Besides, the Her2 level in assay [2] was 103% (inactive). Further, in assay [6] (H69AR cells + 2 uM doxorubicin), the differential viability (reversal) was -3.31% (inactive). For the same compound, the inhibition in assay [7] was 1.67% (inactive); in assay [8], 6.67% (inactive).
In the case of `Cc1ccccc1N1OC2C(=O)N(c3ccc(F)cc3)C(=O)C2C1c1ccccn1` (stereo not given), the viability is 130% in assay [1]; 130% (inactive) in assay [3]; 115% (inactive) in assay [4]; 91.4% (inactive) in assay [5]; 81.5% in assay [6] (setting [9]); 91.4% in assay [6] (setting [10]). Also, in assay [2], the Her2 level is 116% (inactive). Also, the differential viability (reversal) in assay [6] (H69AR cells + 2 uM doxorubicin) is 9.9% (inactive). Also, the inhibition in assay [7] was -5.58% (inactive); in assay [8], -2.86% (inactive).
`O=C(C1CC1)N1CCC(c2nc(-c3ccc(S(=O)(=O)NCC4CCCO4)cc3)no2)CC1` (stereo not given): the viability in assay [1] is 74.5%; in assay [3] it was 74.5% (inactive); in assay [4], 54.7% (inactive); in assay [5] it was 90.6% (inactive); in assay [6] (setting [9]), 99.9%; in assay [6] (setting [10]), 90.6%. Besides, the Her2 level in assay [2] was 114% (inactive). Further, the differential viability (reversal) in assay [6] (H69AR cells + 2 uM doxorubicin) is -9.35% (inactive). In addition, the inhibition in assay [7] was 0.41% (inactive); in assay [8] it was -0.82% (inactive).
For `Cc1onc(-c2c(Cl)cccc2Cl)c1C(N)=O`, the viability in assay [1] is 103%; in assay [3], 103% (inactive); in assay [4], 100% (inactive); in assay [5], 106% (inactive); in assay [6] (setting [9]), 92.5%; in assay [6] (setting [10]), 106%. Further, the Her2 level in assay [2] was 116% (inactive). Also, the differential viability (reversal) in assay [6] (H69AR cells + 2 uM doxorubicin) was 13.6% (inactive). Moreover, the values for the inhibition in assay [7] and in assay [8] were -2.03% (inactive) and -5.08% (inactive), respectively.
Regarding `CCC(=O)/C=C1\Sc2ccc(OC)cc2N1CCO`, the viability in assay [1] was 120%; in assay [3], 120% (inactive); in assay [4] it was 98.6% (inactive); in assay [5], 87.8% (inactive); in assay [6] (setting [9]), 85.7%; in assay [6] (setting [10]) it was 87.8%. The Her2 level in assay [2] is 98% (inactive). In assay [6] (H69AR cells + 2 uM doxorubicin), the differential viability (reversal) is 2.07% (inactive). Moreover, the figures for the inhibition in assay [7] and in assay [8] were -4.21% (inactive) and -4.68% (inactive), respectively.
Take `COc1ccc(C)cc1NC(=O)c1nnn(Cc2cccc(F)c2)c1N`: the viability in assay [1] was 85.5%; in assay [3] it was 85.5% (inactive); in assay [4], 64.9% (inactive); in assay [5] it was 82.7% (inactive); in assay [6] (setting [9]) it was 73%; in assay [6] (setting [10]), 82.7%. Also, the Her2 level in assay [2] is 102% (inactive). In assay [6] (H69AR cells + 2 uM doxorubicin), the differential viability (reversal) is 9.66% (inactive). The inhibition is -3.47% (inactive) in assay [7] and -5.9% (inactive) in assay [8].
`O=C(NCc1cccnc1)C1c2ccccc2C(=O)N1Cc1ccco1` (stereo not given): the viability in assay [1] is 94.5%; in assay [3] it was 94.5% (inactive); in assay [4] it was 92% (inactive); in assay [5], 92.9% (inactive); in assay [6] (setting [9]), 81.3%; in assay [6] (setting [10]), 92.9%. Further, the Her2 level in assay [2] was 91% (inactive). Further, the differential viability (reversal) in assay [6] (H69AR cells + 2 uM doxorubicin) is 11.6% (inactive). Besides, the inhibition was -1.56% (inactive) in assay [7] and -3.65% (inactive) in assay [8].
In the case of `CCOc1ccc(C(=O)Nc2ccc(N3CCN(C)CC3)cc2)cc1Br`, the viability in assay [1] is 114%; in assay [3] it was 114% (inactive); in assay [4] it was 2.57% (active); in assay [5], 81.8% (inactive); in assay [6] (setting [9]) it was 71.7%; in assay [6] (setting [10]) it was 81.8%. Further, the Her2 level in assay [2] was 93% (inactive). The differential viability (reversal) in assay [6] (H69AR cells + 2 uM doxorubicin) was 10.2% (inactive). Moreover, the inhibition in assay [7] was -4.67% (inactive); in assay [8], 12.1% (inactive).
Turning to `CCOC(=O)CC1(CC(=O)OCC)NC(=O)c2c(C)sc(C(=O)OCC)c2N1`, the viability was 92% in assay [1]; 92% (inactive) in assay [3]; 71.4% (inactive) in assay [4]; 101% (inactive) in assay [5]; 95.3% in assay [6] (setting [9]); 101% in assay [6] (setting [10]). Besides, the Her2 level in assay [2] is 93% (inactive). Besides, the differential viability (reversal) in assay [6] (H69AR cells + 2 uM doxorubicin) was 5.26% (inactive). Further, the inhibition was -1.05% (inactive) in assay [7] and 6.39% (inactive) in assay [8].
Regarding `Cc1cc2nc3c(nc2cc1C)C1(C(=O)O)CCC3(C)C1(C)C` (stereo not given), the viability is 103% in assay [1]; 103% (inactive) in assay [3]; 99.9% (inactive) in assay [4]; 95.3% (inactive) in assay [5]; 96.1% in assay [6] (setting [9]); 95.3% in assay [6] (setting [10]). The Her2 level in assay [2] was 95.5% (inactive). For the same compound, in assay [6] (H69AR cells + 2 uM doxorubicin), the differential viability (reversal) is -0.805% (inactive). For the same compound, the figures for the inhibition in assay [7] and in assay [8] were 0% (inactive) and -2.3% (inactive), respectively.
For the compound `Cc1ccc2c(c1)CCCN2C(=O)Nc1ccc2c(c1)OCO2`, the viability is 95.5% in assay [1]; 95.5% (inactive) in assay [3]; 84.8% (inactive) in assay [4]; 89.5% (inactive) in assay [5]; 89.2% in assay [6] (setting [9]); 89.5% in assay [6] (setting [10]). Besides, the Her2 level in assay [2] was 79% (inactive). The differential viability (reversal) in assay [6] (H69AR cells + 2 uM doxorubicin) was 0.28% (inactive). Moreover, the inhibition in assay [7] is -6.27% (inactive); in assay [8], 6.89% (inactive).
On to `C#CCNc1c(C)c(C)nc2ncnn12`, for which the viability was 104% in assay [1]; 104% (inactive) in assay [3]; 126% (inactive) in assay [4]; 104% (inactive) in assay [5]; 85.3% in assay [6] (setting [9]); 104% in assay [6] (setting [10]). The Her2 level in assay [2] is 97% (inactive). The differential viability (reversal) in assay [6] (H69AR cells + 2 uM doxorubicin) was 18.7% (inactive). Besides, the inhibition in assay [7] is -5.07% (inactive); in assay [8] it was 11.5% (inactive).
`Cc1ccc(C(=O)Nc2nc3c(s2)CCCC3)o1`: the viability in assay [1] is 104%; in assay [3], 104% (inactive); in assay [4] it was 60.9% (inactive); in assay [5], 73.3% (inactive); in assay [6] (setting [9]), 79.1%; in assay [6] (setting [10]), 73.3%. In addition, the Her2 level in assay [2] was 72% (inactive). The differential viability (reversal) in assay [6] (H69AR cells + 2 uM doxorubicin) was -5.85% (inactive). Further, the inhibition in assay [7] was -1.71% (inactive); in assay [8], 16.6% (inactive).

These data come from PubChem BioAssay.
